# PGE2 EP2 inh – inhibitors of human EP2 prostaglandin E2 receptor | P43116 | AID 1422 | inhibition, % at 25 µM | 0.52% of 260,000 active | C6 glioma cells expressing human EP2, cAMP TR-FRET; cells stimulated with saturating PGE2;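 active = percent inhibition above 40 after rounding to a whole number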;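 note: rat C6 glioma host cells with rolipram phosphodiesterase inhibitor present; the protocol text gives 20 µM as final concentration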
# KLK5 inh – inhibitors of human kallikrein 5; Q9Y337; recombinant hK5, fluorogenic AMC substrate cleavage; inhibition, % at 5 µM; 0.59% of 210,000 active;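 active = inhibition of 40% or more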;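 note: 0% = enzyme controls without compound and 100% = no-enzyme blanks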
# FXIIa inh 1536 – blocks human coagulation factor XIIa protease activity; P00748; purified FXIIa, Boc-QGR-AMC fluorogenic substrate, 2 h; inhibition, % at 5 µM; 0.3% of 220,000 active; in the data active = inhibition above about 40%;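 note: 0% = enzyme with no compound and 100% = blank without enzyme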
# Target sequence (P00748 20-372 limits assumed): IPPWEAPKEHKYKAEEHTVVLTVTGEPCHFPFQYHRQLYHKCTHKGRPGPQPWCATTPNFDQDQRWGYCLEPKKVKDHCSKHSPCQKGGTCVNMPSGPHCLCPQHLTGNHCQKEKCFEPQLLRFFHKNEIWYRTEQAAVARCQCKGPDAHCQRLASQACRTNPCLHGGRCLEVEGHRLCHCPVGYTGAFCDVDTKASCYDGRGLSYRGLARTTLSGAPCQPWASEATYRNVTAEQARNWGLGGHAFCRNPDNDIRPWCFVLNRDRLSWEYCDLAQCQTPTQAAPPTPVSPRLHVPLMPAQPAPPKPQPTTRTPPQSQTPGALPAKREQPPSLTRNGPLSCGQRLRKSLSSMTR
# Target sequence (P00748 373-615 limits assumed): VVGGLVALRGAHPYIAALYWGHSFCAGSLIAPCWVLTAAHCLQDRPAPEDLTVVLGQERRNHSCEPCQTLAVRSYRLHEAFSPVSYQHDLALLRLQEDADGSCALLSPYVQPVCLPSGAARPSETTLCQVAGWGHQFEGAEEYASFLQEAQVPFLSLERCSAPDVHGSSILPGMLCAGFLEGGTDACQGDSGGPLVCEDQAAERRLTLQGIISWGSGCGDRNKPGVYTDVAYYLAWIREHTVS
# thrombin 1536 – thrombin (human) inhibition | 0.26% of 220,000 active | inhibition, % at 5 µM | AID 1046 | alpha-thrombin, Boc-VPR-AMC fluorogenic substrate cleavage | P00734;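 active = inhibition at or above 40%; inactive = inhibition below 40%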;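 note: 0% = enzyme with no compound and 100% = wells without enzyme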
#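 Material: human alpha-thrombin enzyme / Medium: pH 7.5 Tris (50 mM) with NaCl 150 mM, Tween 20 0.05% / Compound: single-point dosing at 5 µM, 0.2% DMSO / Incubation: enzyme reaction carried out at room temperature / Detection: AMC fluorescence, 355/460 nm / Read-out basis: percent inhibition scaled between no-compound controls and no-enzyme blanks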
# EP2 modulator – modulates human prostaglandin E2 receptor EP2 signaling; 0.83% of 260,000 active; induction, % at 25 µM; P43116; EP2-expressing cells, cAMP HTRF FRET, PGE2 co-stimulation;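 active = compounds whose cAMP rise, as percent of the full-agonist control response, exceeds 60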;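 note: rat C6 glioma line stably carrying human EP2 under a CMV promoter; the protocol text gives 20 µM as final concentration; 100% = response of wells given 1 µM PGE2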
# FXIa inh 1536 – blocks human coagulation factor XIa protease activity. 0.14% of 220,000 active. purified FXIa, Boc-Glu-Ala-Arg-AMC fluorogenic substrate. P03951. inhibition, % at 5 µM;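 active = inhibition of at least 40%; inactive = inhibition below 40%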;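 note: fluorescence of freed AMC excited at 355 nm; 0% = enzyme without compound and 100% = no enzyme blank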
# EP2 cAMP induct – EP2 receptor cAMP induction, counter-screens negative; calls only at 20 µM (by protocol); shares compounds with EP2 modulator; C6 glioma EP2 cells, cAMP HTRF induction; plus low (about EC15) PGE2 agonist; 47% of 1,300 active;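 active = cAMP induction above 50% in the main assay while under 30% in all four parallel counter assays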;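 note: rat C6 glioma cells stably expressing human EP2 receptor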
# * = called active by the depositor; i = inactive; . = not tested or not shown; + = active, no number. This is a sample that favours compounds with a hit; in the whole collection about 2.1% have one here.
SMILES,PGE2 EP2 inh,KLK5 inh,FXIIa inh 1536,thrombin 1536,EP2 modulator,FXIa inh 1536,EP2 cAMP induct
CCSc1nnc2n(CC(=O)N(C(C)C)C(C)C)c3ccccc3n12,8.4,.,.,.,1.8,.,.
C=C[C@@](C)(O)CCC1C(=C)C[C@H](O)C2C(C)(C)CCCC12C (stereo not given in full),9.9,.,.,.,79.5*,.,+
CCOC(=O)c1cc(CC)sc1NC(=O)c1cc(OCC)c(OCC)c(OCC)c1,5.2,-25.9,9.6,-0.9,27.8,-4.2,.
CCc1ccc(-c2cc(C(=O)N/N=C/c3ccccn3)[nH]n2)cc1,13.7,-14.0,2.2,16.5,-80.1,-5.5,.
Cc1ccccc1S(=O)(=O)c1c(C)cc(C)n(CC(C)C)c1=O,8.8,-6.7,18.4,4.5,69.6*,9.8,+
O=C(O)/C=C/c1ccccc1Oc1ccc(Cl)cc1Cl,3.6,1.4,9.9,-19.0,87.3*,-5.0,+
CCn1c2ccccc2n2c(=O)n(Cn3nnc4ccccc43)nc12,3.8,.,.,.,-5.4,.,.
O=C(CC(Sc1ccccc1)c1cccs1)c1ccco1 (stereo not given),11.5,-9.0,12.4,-3.8,88.8*,3.5,i
CC(C)Cc1nc2oc3c(Cl)ncnc3c2c2c1CCCC2,6.8,-1.5,7.8,-5.1,46.2,0.0,.
CCOC(=O)c1c(-c2cccs2)csc1NC(=O)COC(=O)c1c(C)noc1C,2.2,5.8,3.8,0.7,69.1*,1.7,+
Cc1ccc(S(=O)(=O)CCC(=O)OCC(=O)Nc2ncc(Cl)cc2Cl)cc1,11.6,-9.2,14.2,5.1,3.5,4.5,.
Cc1cccc(Cn2c(=O)n(Cc3ccco3)c(=O)c3ccccc32)c1,13.2,4.0,6.0,-2.0,76.1*,-1.8,i
O=C(Nc1ccccc1N1CCCCC1)c1ccc(F)cc1,6.3,-2.8,2.2,-6.6,66.3*,-5.5,+
CCOc1cccc(CNc2ccc(O)cc2)c1OCc1ccc(Cl)cc1,11.6,-18.9,19.8,1.4,77.4*,6.0,+
COc1ccc(C2=NN(C(=O)CCCC(=O)O)C(c3ccco3)C2)cc1OC (stereo not given),6.8,.,.,.,-10.8,.,.
CCCOP(=O)(OCCC)c1nc(-c2ccccc2)oc1NCc1ccccc1,14.8,-14.8,12.7,-1.7,94.3*,1.8,+
Cc1ccccc1C1(O)CCN(C(=O)c2cc(-c3ccccn3)n[nH]2)CC1,6.2,.,.,.,-29.2,.,.
CN(C)c1ncc(C(=O)N2CCc3onc(-c4ccccc4F)c3C2)cn1,6.3,.,.,.,-43.2,.,.
CCOC(=O)c1c(C)nc2c(c1-c1cc(OC)ccc1OC)C(=O)c1ccccc1-2,8.5,-5.0,10.8,-0.2,55.4,3.8,.
COc1ccc(C(=O)CSc2nc(C(C)(C)C)nc3ccccc23)cc1,5.2,-12.0,3.8,2.4,10.1,-3.7,.
CCN1CCN(C(=O)c2cnn3c(C(F)F)cc(-c4ccc(C)cc4)nc23)CC1,0.6,8.2,-3.0,-5.2,-11.4,-5.7,.
CC(C)c1nc2ccccc2c2nnc(SCC(=O)NC3CCCCC3)n12,2.3,.,.,.,-0.3,.,.
COc1ccc(S(=O)(=O)N2CCC(C(=O)Nc3ccccc3C)CC2)cc1OC,13.0,.,.,.,-4.8,.,.
CC(C)NC(=O)C1CCN(C(=O)c2ccc(Cl)cc2Cl)CC1,6.6,.,.,.,-37.0,.,.
O=C(CN1CCN(Cc2ccccc2)CC1)Nc1ccccc1-c1ccccc1,18.2,-0.2,3.4,-7.5,65.8*,-1.6,i
SMILES,PGE2 EP2 inh,KLK5 inh,FXIIa inh 1536,thrombin 1536,EP2 modulator,FXIa inh 1536,EP2 cAMP induct
CCOc1ccc(Cl)cc1S(=O)(=O)n1cnc2cc(C)c(C)cc21,5.2,-10.5,7.7,-4.7,70.4*,2.2,+
CCOC(=O)C1=C(C)OC(N)=C(C#N)C1c1cc(C)sc1C (stereo not given),-1.8,-8.9,18.0,1.7,52.9,4.0,i
COCc1nnc(NC(=O)C2c3ccccc3Oc3ccccc32)s1,7.7,.,.,.,-9.6,.,.
COC(=O)c1ccc(Oc2cc(C)nc(NCc3ccccc3)n2)cc1,10.7,-6.5,6.8,1.9,69.8*,2.3,+
O=C(N/N=C/c1c[nH]c2ccccc12)c1cc(-c2ccc3ccccc3c2)n[nH]1,21.6,-6.6,11.7,-4.7,-14.2,7.1,.
COc1ccc(-n2nc(C(=O)N3CCCCC3)c(C)c(C#N)c2=O)cc1,13.7,2.7,10.8,-0.1,31.2,-2.0,.
CCc1nnc2n1N=C(c1ccc(-c3cc(Cl)ccc3Cl)o1)CS2,0.7,-1.0,10.6,-0.1,68.3*,-2.9,+
Cn1c(SCC(=O)c2ccc(Cl)cc2)nnc1-c1ccco1,10.9,.,.,.,-21.6,.,.
CC(C)NC(=O)/C=C/c1ccc2c(c1)OCO2,12.9,.,.,.,-42.5,.,.
O=C(Nc1ccc(F)cc1F)c1ccc(-n2cccn2)nc1,7.2,-0.4,3.5,-1.8,-46.2,-4.3,.
CCc1ccc2[nH]c(=O)c(C(c3nnnn3C(C)(C)CC)N3CCCCC3)cc2c1 (stereo not given),15.2,.,.,.,27.7,.,.
Fc1ccccc1Nc1nc(N2CCOCC2)nc(N2CCOCC2)n1,10.1,.,.,.,-22.2,.,.
O=C1COc2ccccc2N1Cc1ccccc1Cl,7.1,-11.5,15.9,2.6,68.4*,-3.7,i
S=c1[nH]nc(-c2ccco2)n1/N=C/c1ccc(Cl)cc1Cl,3.7,1.5,8.8,0.2,78.4*,-6.2,+
Cc1ccc(C)n1-c1sc2c(c1C#N)CCCC2,14.8,-6.2,14.3,1.6,63.1*,6.3,+
CCc1nc2c(cnn2-c2ccc(Cl)cc2)c(=O)n1-c1ccc(OC)cc1,16.7,15.2,10.3,-1.9,81.2*,-0.4,i
CCn1ncc(C(=O)O)c1C,5.5,.,.,.,1.3,.,.
CCOC(=O)c1c(C)nc2ccccc2c1-c1ccccc1,4.5,-0.4,-0.3,-7.9,84.8*,-1.0,+
O=C(c1cccs1)N1N=C(c2ccccc2)CC1c1ccccc1O (stereo not given),3.4,.,6.6,-0.1,24.4,1.6,.
CC1CCCN(c2ccc(NS(=O)(=O)c3ccc4[nH]c(=O)[nH]c(=O)c4c3)cc2)C1 (stereo not given),-0.6,.,.,.,-35.8,.,.
COC(=O)c1ccc(NC(=O)CSc2nnc3c(C)cc4ccc(C)c(C)c4n23)cc1,24.8,.,.,.,25.3,.,.
COc1ccccc1NC(=O)CSc1nnc(COc2ccc3ccccc3c2)o1,6.3,.,.,.,-61.8,.,.
O=c1ccc2cc3c4c(c2o1)CCCN4CCC3,7.1,0.0,0.3,-6.2,-51.0,-3.7,.
CNC(=S)N(Cc1ccco1)Cc1cc2c(C)cc(C)cc2[nH]c1=O,12.8,.,.,.,-21.8,.,.
c1ccc(CCc2ccccc2-c2nc(-c3cccnc3)no2)cc1,13.9,-0.1,14.4,-0.2,81.5*,1.6,+
O=C(CCl)NC1(C(F)(F)F)C(=O)Nc2c1c(=O)[nH]c(=O)n2-c1ccccc1 (stereo not given),10.1,2.6,12.9,1.8,5.6,5.5,.

# Bioassay records as filed in PubChem BioAssay.
